# From ChEMBL document CHEMBL4017489, “Design, Synthesis, and Evaluation of New Selective NM23-H2 Binders as c-MYC Transcription Inhibitors via Disruption of the NM23-H2/G-Quadruplex Interaction” (J Med Chem, 2017)
# pKd: −log10 of the molar value. Activity calls are given as the source filed them. No cut-off for these calls is given here.
# Legend:
# [1] = tested on: Nucleoside diphosphate kinase B (Homo sapiens), P22392 [F60A]; assay: Binding affinity to N-terminal NT-647-NHS labeled NM23-H2 F60A mutant (unknown origin) up to 50 uM by SPR analysis
# [2] = tested on: SiHa; assay: Antitumor activity against human SiHa cells xenografted in BALB/C nude mouse assessed as tumor growth inhibition at 2.5 mg/kg, ip administered daily after 3 weeks relative to control; assay type: functional; conditions: 504 h, read-out: TGI
# [3] = molecular target: Nucleoside diphosphate kinase B (Homo sapiens, UniProt P22392); assay: Binding affinity to NM23-H2 (unknown origin) by SPR analysis
# [4] = molecular target: Nucleoside diphosphate kinase B (Homo sapiens, UniProt P22392, D54A); assay: Binding affinity to NM23-H2 D54A mutant (unknown origin) by SPR analysis
# [5] = molecular target: Nucleoside diphosphate kinase B (Homo sapiens, UniProt P22392, H118F); assay: Binding affinity to NM23-H2 H118F mutant (unknown origin) by SPR analysis
# [6] = Binding affinity to 5'-FAM/3'-TAMRA labeled Pu22 c-myc G-quadruplex DNA (unknown origin) assessed as increase in melting temperature at 1 uM by FRET assay
# [7] = Binding affinity to Htg21 telomeric G-quadruplex DNA (unknown origin) at 40 uM after 30 mins by SPR analysis
# [8] = tested on: SiHa; assay: Effect on NM23-H2 mRNA level in human SiHa cells up to 2 uM after 9 hrs by RT-PCR analysis; assay type: functional, cell-based
# Method in brief: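 SiHa cells treated with 0, 0.5, 1.0 or 2.0 μM for 9 h. TRIzol RNA (1.5 μg) reverse-transcribed with M-MLV and oligo(dT) for 1 h at 42 °C. Semiquantitative PCR run for 30 cycles (58 °C annealing) and products resolved on 1.5% agarose. Band intensity normalized to β-actin, with untreated sample set at 100%; three repeats.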
# [9] = tested on: SiHa; assay: Cell cycle arrest in human SiHa cells assessed as accumulation at S phase at 2 uM after 3 hrs by propidium iodide staining based flow cytometry (reference value: 13%); assay type: functional
# Method in brief: (§1)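 SiHa cells (2.0 × 10^5 per well) plated 24 h, then exposed to 2 μM compound or left untreated for 3, 6, 9, 12, 24, 36 or 48 h. Cells washed in PBS, fixed overnight in ice-cold 70% ethanol, treated with 20 μg/mL RNase A for 30 min at 37 °C, stained with PI, and read by flow cytometry at 488 nm. Phase percentages compared with untreated control; at least three experiments.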
# [10] = tested on: SiHa; assay: Down regulation of CDK4 expression in human SiHa cells at 0.5 to 2 uM after 24 to 48 hrs by Western blot analysis; assay type: functional, cell-based
# Method in brief: (§2)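 SiHa cells (2.0 × 10^5) treated with compound at various concentrations for 24 or 48 h, then lysed at 4 °C. Protein measured by BCA; 30 μg run on 10% SDS-PAGE and transferred to nitrocellulose. Membranes blocked in 5% milk, probed with primary antibodies overnight at 4 °C, then HRP secondary for 2 h, and detected by chemiluminescence. Bands quantified by densitometry; at least three experiments.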
# [11] = tested on: SiHa; assay: Down regulation of CDK6 expression in human SiHa cells at 0.5 to 2 uM after 24 to 48 hrs by Western blot analysis; assay type: functional, cell-based; method in brief: as §2
# [12] = tested on: SiHa; assay: Cell cycle arrest in human SiHa cells assessed as accumulation at G0/G1 phase at 2 uM after 3 hrs by propidium iodide staining based flow cytometry (reference value: 48%); assay type: functional
# Method in brief: (§3)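 SiHa cells plated 24 h, treated at 2 μM for 3–48 h; fixed in ice-cold 70% ethanol overnight, RNase A 20 μg/mL 37 °C 30 min, PI-stained, flow cytometry at 488 nm; phase percentages quantified; at least three experiments.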
# [13] = tested on: SiHa; assay: Cell cycle arrest in human SiHa cells assessed as accumulation at G0/G1 phase at 2 uM after 9 hrs by propidium iodide staining based flow cytometry (reference value: 48 %); assay type: functional; method in brief: as §3
# [14] = tested on: SiHa; assay: Cell cycle arrest in human SiHa cells assessed as accumulation at S phase at 2 uM after 9 hrs by propidium iodide staining based flow cytometry (reference value: 13 %); assay type: functional; method in brief: as §1
# [15] = tested on: SiHa; assay: Cell cycle arrest in human SiHa cells assessed as accumulation at G2/M phase at 2 uM after 12 hrs by propidium iodide staining based flow cytometry (reference value: 39 %); assay type: functional; method in brief: as §3
# [16] = tested on: SiHa; assay: Cell cycle arrest in human SiHa cells assessed as accumulation at G2/M phase at 2 uM after 48 hrs by propidium iodide staining based flow cytometry (reference value: 39 %); assay type: functional; method in brief: as §1
# [17] = tested on: SiHa; assay: Cell cycle arrest in human SiHa cells assessed as accumulation at sub-G1 phase at 2 uM after 48 hrs by propidium iodide staining based flow cytometry relative to control; assay type: functional; method in brief: as §1
# [18] = Induction of apoptosis in mouse primary mesangial cells at 0.5 to 2 uM after 48 hrs by Annexin V-FITC/propidium iodide based flow cytometric analysis; conditions: primary mesangial cell
# Method in brief: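 Primary cultured mouse mesangial cells treated at the same concentrations as SiHa cells. Stained with annexin V-FITC and PI and analysed by flow cytometry.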
# [19] = tested on: SiHa; assay: Antiproliferative activity against human SiHa cells harboring NM23-H2 siRNA up to 2 uM after 24 hrs by real-time cellular activity assay; assay type: functional, cell-based
# Method in brief: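 SiHa cells precultured 24 h, transfected with 30 nM NM23-H2 siRNA for 6 h, dosed up to 2 μM 24 h after siRNA; growth followed by impedance-based real-time cell analysis.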
# [20] = tested on: SiHa; assay: Anticlonogenic activity against human SiHa cells up to 0.5 uM after 14 days by crystal violet staining based assay; assay type: functional, cell-based
# Method in brief: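 Colony formation: SiHa cells and primary cultured mouse mesangial cells exposed to 0.5, 0.25, 0.125, 0.0625 and 0.03125 μM for 14 days, DMSO as negative control; three repeats.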
# [21] = tested on: Mus musculus; assay: Toxicity in BALB/C nude mouse xenografted with human SiHa cells at 2.5 to 5 mg/kg, ip administered daily after 3 weeks; assay type: organism-based; conditions: in vivo, 504 h
# Method in brief: (§4)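 SiHa cells implanted in the right armpit of BALB/c nu/nu mice. At approximately 50 mm3, mice randomized (n = 8/group) to vehicle, compound 2.5 or 5.0 mg/kg, or doxorubicin 1.0 mg/kg, given ip daily for 3 weeks. Body weight and signs of pain, distress or discomfort monitored; tumors excised and weighed. Data given as mean ± SEM, t test against vehicle.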
# [22] = tested on: SiHa; assay: Antitumor activity against human SiHa cells xenografted in BALB/C nude mouse assessed as tumor weight at 5 mg/kg, ip administered daily after 3 weeks (reference value: 511.6 mg); assay type: functional
# [23] = tested on: Mus musculus; assay: Toxicity in BALB/C nude mouse xenografted with human SiHa cells assessed as distress at 2.5 to 5 mg/kg, ip administered daily after 3 weeks; assay type: organism-based; conditions: in vivo, 504 h; method in brief: as §4
# [24] = tested on: SiHa; assay: Induction of apoptosis in human SiHa cells assessed as necrotic cells at 2 uM after 48 hrs by Annexin V-FITC/propidium iodide based flow cytometric analysis (reference value: 0.3%); assay type: functional
# [25] = Antiproliferative activity against mouse primary mesangial cells at 4 uM up to 100 hrs by real-time cellular activity assay; assay type: cell-based; conditions: primary mesangial cell
# Method in brief: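 Impedance-based real-time cell analysis at 37 °C, 5% CO2: 100 μL of 20 000 cells/mL added over medium background, settled 20 min, dosed after 24 h; read every 2 min for 2 h, then every 15 min to end; three repeats.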
# Sequence of Nucleoside diphosphate kinase B (Homo sapiens), P22392 [F60A] (P22392 whole entry F60A): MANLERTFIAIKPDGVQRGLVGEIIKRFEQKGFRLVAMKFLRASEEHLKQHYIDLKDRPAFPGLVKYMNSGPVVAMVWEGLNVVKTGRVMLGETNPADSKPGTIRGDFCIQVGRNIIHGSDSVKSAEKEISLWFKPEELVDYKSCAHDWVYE
# Sequence of Nucleoside diphosphate kinase B (Homo sapiens, UniProt P22392) (P22392 whole entry): as the sequence (P22392 whole entry F60A) above, with A60F counted along it
# Sequence of Nucleoside diphosphate kinase B (Homo sapiens, UniProt P22392, D54A) (P22392 whole entry D54A): as the sequence (P22392 whole entry F60A) above, with D54A, A60F counted along it
# Sequence of Nucleoside diphosphate kinase B (Homo sapiens, UniProt P22392, H118F) (P22392 whole entry H118F): as the sequence (P22392 whole entry F60A) above, with A60F, H118F counted along it
compound,measurement,setting,value
CN(C)CCCNc1cc2nc3n(c(=O)c2cc1F)CC/C3=C\c1ccc(OCc2ccccc2)cc1O,Activity,[1],inactive
same,inhibition in vivo at 2.5 mg/kg,[2],48%
same,pKd,[3],5.51
same,pKd,[4],4.74
same,pKd,[5],4.33
same,Activity,[6],inactive
same,Activity,[7],inactive
same,Activity,[8],inactive
same,Activity,[9],11%
same,Activity,[10],Active
same,Activity,[11],Active
same,Activity,[12],51%
same,Activity,[13],67%
same,Activity,[14],12%
same,Activity,[15],27%
same,Activity,[16],0%
same,Activity,[17],100%
same,Activity,[18],Non-Toxic
same,Activity,[19],inactive
same,Activity,[20],Active
same,Activity,[21],Non-Toxic
same,Activity,[22],180.1 mg
same,Activity,[23],Non-Toxic
same,Activity,[24],2.2%
same,Activity,[25],Toxic
